# How the values were obtained:
# Rattus norvegicus [1] = species: Rattus norvegicus; assay: The maximal pressure response caused by the compound in pithed rat; type: functional
# Canis familiaris [2] = species: Canis familiaris; assay: Effective concentration of compound in isolated canine saphenous vein; type: functional; conditions: Canis lupus familiaris
# Summary of the method: (§1)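 Isolated canine blood vessels (saphenous vein without endothelium; femoral artery) exposed to increasing agonist concentrations; contractile responses measured.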
# Canis familiaris [3] = species: Canis familiaris; assay: Maximum contractile response expressed as percentage (mean) of the maximal contraction to KCl (100 mM) in the isolated saphenous vein
# Canis familiaris [4] = species: Canis familiaris; assay: Maximum contractile response expressed as percentage (mean) of the maximal contraction to KCl (100 mM) in the isolated femoral artery
# Rattus norvegicus [5] = assay: Concentration which increases the arterial blood pressure by 20 mmHg in the pithed rat in vivo by intravenous administration; type: functional, Artery
# Canis familiaris [6] = species: Canis familiaris; assay: Effective Concentration compound in isolated canine femoral artery; type: functional; conditions: Canis lupus familiaris; summary of the method: as §1
# Canis familiaris [7] = species: Canis familiaris; assay: Maximum contractile response expressed as percentage (mean) of the maximal contraction to KCl (100 mM) in the isolated saphenous vein; remark: listed apart in the source
# Canis familiaris [8] = species: Canis familiaris; assay: Maximum contractile response expressed as percentage (mean) of the maximal contraction to KCl (100 mM) in the isolated femoral artery; remark: listed apart in the source
# [9] = C20 ratio was determined in the presence or absence of 1 mg of yohimbine for the compound which are indicative of the contribution of alpha-2 adnergic mechanisms to the pressor response; type: functional
# Summary of the method: (§2)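 Pithed rats received test compound as cumulative iv doses, and mean arterial pressure was recorded. C20 is the iv dose (µg/kg) that raises arterial pressure by 20 mmHg (mean ± SEM, n = 5). The same cumulative doses were repeated 10 min after iv prazosin 100 µg/kg or iv yohimbine 1 mg/kg. The ratio is C20 without antagonist over C20 with antagonist.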
# [10] = C20 ratio was determined in the presence or absence of 0.1 mg of prazosin for the compound which are indicative of the contribution of alpha-1 adnergic mechanisms to the pressor response; type: functional; summary of the method: as §2
EC50 (Canis familiaris [2]) [nM],EC50 (Canis familiaris [6]) [nM],Structure (SMILES),Max (Rattus norvegicus [1]) [mmHg],Emax (Canis familiaris [3]),Emax (Canis familiaris [4]),C20 (Rattus norvegicus [5]) [µg/kg],Emax (Canis familiaris [7]),Emax (Canis familiaris [8]),Ratio [9],Ratio [10]
2800,> 3000,Cc1ccc2c(c1)C[C@]1(CC2)CN=CN1,109,39.4,8.4,44.8,,,,
220,> 3000,Cc1ccc2c(c1)C[C@@]1(CC2)CN=CN1,106,,,5.8,78.3,15.8,,
360,> 3000,Cc1ccc2c(c1)CC1(CC2)CN=CN1 (stereo unspecified),112,68.5,7.7,6.7,,,,

Structure (SMILES),EC50 (Canis familiaris [2]) [nM],EC50 (Canis familiaris [6]) [nM],Max (Rattus norvegicus [1]) [mmHg],Emax (Canis familiaris [3]),Emax (Canis familiaris [4]),C20 (Rattus norvegicus [5]) [µg/kg],Emax (Canis familiaris [7]),Emax (Canis familiaris [8]),Ratio [9],Ratio [10]
FC(F)(F)c1ccc(Cl)c(NC2=NCCN2)c1,2020,10900,129,54.4,19.7,8.6,,,1.8,16

# — ChEMBL document CHEMBL1130142, “(S)-spiro[(1,3-diazacyclopent-1-ene)-5,2'-(7'-methyl-1',2',3',4'- tetrahydronaphthalene)]: resolution, stereospecific synthesis, and preliminary pharmacological characterization as a partial alpha-adrenergic agonist” (J Med Chem, 1997)
